Laboratory results taken from ChEMBL document CHEMBL1151448, “Comparative antianaerobic activities of doripenem determined by MIC and time-kill analysis” (2008).
Converted amounts (≈) assume the structure as drawn. The source made the active and inactive calls. The rule behind the calls is not given here.

Assays:
Clostridium perfringens [1] = assay: Antimicrobial activity against Clostridium perfringens isolated from intra-abdominal infection and pelvic inflammatory disease patients after 48 hrs by time kill analysis; assay type: functional
How it was run: (§1)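 Macrodilution in prereduced brucella broth with 5% laked horse blood cells, 5 μg/ml hemin and 1 μg/ml vitamin K1. Final inoculum 10^6 to 10^7 CFU/ml, prepared inside the anaerobe chamber. Vials incubated 48 h at 35°C in a shaking water bath. MIC read by inspecting the time-kill tubes, alongside an antibiotic-free growth control.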

Clostridioides difficile [2] = assay: Antimicrobial activity against Clostridium difficile isolated from intra-abdominal infection and pelvic inflammatory disease patients after 48 hrs by agar dilution method; assay type: functional
How it was run: (§2)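 CLSI agar dilution on brucella blood agar supplemented with laked sheep blood, hemin and vitamin K. Inocula of about 1 × 10^5 CFU/spot were applied by Steers replicator, and plates were incubated 48 h at 35°C in an anaerobic glove box. MIC was the concentration giving marked growth reduction versus the anaerobic control plate. QC strains were included each run, and β-lactamase was detected by Cefinase disk.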

Prevotella intermedia [3] = assay: Antimicrobial activity against beta lactamase-positive Prevotella intermedia isolated from intra-abdominal infection and pelvic inflammatory disease patients after 48 hrs by agar dilution method; assay type: functional; how it was run: as §2
Prevotella intermedia [4] = assay: Antimicrobial activity against beta lactamase-positive Prevotella intermedia isolated from intra-abdominal infection and pelvic inflammatory disease patients after 48 hrs by time kill analysis; assay type: functional
How it was run: (§3)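 The MIC was read by inspecting macrodilution time-kill tubes. Vials held prereduced brucella broth with 5% laked horse blood cells, hemin 5 μg/ml and vitamin K1 1 μg/ml. Final inoculum was 10^6–10^7 CFU/ml, prepared inside the anaerobe chamber. Vials were incubated 48 h at 35°C in a shaking water bath.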

Bacteroides ovatus = assay: Antimicrobial activity against beta lactamase-positive Bacteroides ovatus isolated from intra-abdominal infection and pelvic inflammatory disease patients after 48 hrs by agar dilution method; assay type: functional; how it was run: as §2
[5] = test system: Paeniclostridium sordellii; assay: Antimicrobial activity against Clostridium sordellii isolated from intra-abdominal infection and pelvic inflammatory disease patients after 48 hrs by agar dilution method; assay type: functional; details: Paraclostridium sordellii; how it was run: as §2
Fusobacterium nucleatum = assay: Antimicrobial activity against beta lactamase-positive Fusobacterium nucleatum isolated from intra-abdominal infection and pelvic inflammatory disease patients after 48 hrs by time kill analysis; assay type: functional; how it was run: as §3
[6] = test system: Paraclostridium bifermentans; assay: Antimicrobial activity against Clostridium bifermentans isolated from intra-abdominal infection and pelvic inflammatory disease patients after 48 hrs by agar dilution method; assay type: functional; how it was run: as §2
Anaerococcus prevotii = assay: Antimicrobial activity against Anaerococcus prevotii isolated from intra-abdominal infection and pelvic inflammatory disease patients after 48 hrs by agar dilution method; assay type: functional; how it was run: as §2
Clostridium perfringens [7] = assay: Bactericidal activity against Clostridium perfringens isolated from intra-abdominal infection and pelvic inflammatory disease patients assessed as bacterial killing at MIC after 24 hrs by time kill analysis; assay type: functional
How it was run: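 Time-kill in prereduced brucella broth with 5% laked horse blood cells, hemin and vitamin K1. […] Viable counts taken at 6, 12, 24 and 48 h, plates incubated 48 h anaerobically. Kill scored as 90%, 99% or 99.9%; 99.9% defines bactericidal.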

Clostridioides difficile [8] = assay: Antimicrobial activity against Clostridium difficile isolated from intra-abdominal infection and pelvic inflammatory disease patients after 48 hrs by time kill analysis; assay type: functional; how it was run: as §1
Finegoldia magna [9] = assay: Bactericidal activity against beta lactamase-positive Finegoldia magna isolated from intra-abdominal infection and pelvic inflammatory disease patients assessed as bacterial killing at MIC after 24 hrs by time kill analysis; assay type: functional
How it was run: (§4)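 Anaerobic macrodilution time-kill. Inoculum from brucella blood plates, prepared and diluted in prereduced brucella broth inside the anaerobe chamber. Final 10^6 to 10^7 CFU/ml in prereduced brucella broth with 5% laked horse blood cells, 5 μg/ml hemin and 1 μg/ml vitamin K1. […] Shaken at 35°C for 48 h. Viable counts taken at 6, 12, 24 and 48 h. 99.9% kill taken as bactericidal.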

Prevotella intermedia [10] = assay: Bactericidal activity against beta lactamase-positive Prevotella intermedia isolated from intra-abdominal infection and pelvic inflammatory disease patients assessed as bacterial killing at MIC after 24 hrs by time kill analysis; assay type: functional; how it was run: as §4
Prevotella corporis = assay: Antimicrobial activity against beta lactamase-positive Prevotella corporis isolated from intra-abdominal infection and pelvic inflammatory disease patients after 48 hrs by agar dilution method; assay type: functional; how it was run: as §2
Phocaeicola vulgatus = assay: Antimicrobial activity against beta lactamase-positive Bacteroides vulgatus isolated from intra-abdominal infection and pelvic inflammatory disease patients after 48 hrs by agar dilution method; assay type: functional; how it was run: as §2
[11] = test system: Peptoniphilus asaccharolyticus; assay: Antimicrobial activity against Peptoniphilus asaccharolyticus isolated from intra-abdominal infection and pelvic inflammatory disease patients after 48 hrs by agar dilution method; assay type: functional; how it was run: as §2
[12] = test system: Bacteroides thetaiotaomicron; assay: Antimicrobial activity against beta lactamase-positive Bacteroides thetaiotaomicron isolated from intra-abdominal infection and pelvic inflammatory disease patients after 48 hrs by time kill analysis; assay type: functional; how it was run: as §3
Porphyromonas gingivalis = assay: Antimicrobial activity against Porphyromonas gingivalis isolated from intra-abdominal infection and pelvic inflammatory disease patients after 48 hrs by agar dilution method; assay type: functional; how it was run: as §2
Clostridium cadaveris = assay: Antimicrobial activity against Clostridium cadaveris isolated from intra-abdominal infection and pelvic inflammatory disease patients after 48 hrs by agar dilution method; assay type: functional; how it was run: as §2
Finegoldia magna [13] = assay: Bactericidal activity against beta lactamase-positive Finegoldia magna isolated from intra-abdominal infection and pelvic inflammatory disease patients assessed as 99.9% bacterial killing at 2 times MIC after 48 hrs by time kill analysis; assay type: functional, organism-based
How it was run: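 Macrodilution time-kill in prereduced brucella broth with 5% laked horse blood, hemin 5 μg/ml and vitamin K1 1 μg/ml, at final inoculum 10^6–10^7 CFU/ml. […] Viable counts were taken at 6, 12, 24 and 48 h on plates incubated 48 h anaerobically. 99.9% kill was taken as bactericidal.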

Fusobacterium mortiferum = assay: Antimicrobial activity against beta lactamase-positive Fusobacterium mortiferum isolated from intra-abdominal infection and pelvic inflammatory disease patients after 48 hrs by agar dilution method; assay type: functional; how it was run: as §2
Finegoldia magna [14] = assay: Antimicrobial activity against Finegoldia magna isolated from intra-abdominal infection and pelvic inflammatory disease patients after 48 hrs by agar dilution method; assay type: functional; how it was run: as §2
Finegoldia magna [15] = assay: Antimicrobial activity against beta lactamase-positive Finegoldia magna isolated from intra-abdominal infection and pelvic inflammatory disease patients after 48 hrs by time kill analysis; assay type: functional; how it was run: as §3
Anaerococcus tetradius = assay: Antimicrobial activity against Anaerococcus tetradius isolated from intra-abdominal infection and pelvic inflammatory disease patients after 48 hrs by agar dilution method; assay type: functional; how it was run: as §2
Prevotella disiens = assay: Antimicrobial activity against beta lactamase-positive Prevotella disiens isolated from intra-abdominal infection and pelvic inflammatory disease patients after 48 hrs by agar dilution method; assay type: functional; how it was run: as §2
Prevotella bivia = assay: Antimicrobial activity against beta lactamase-positive Prevotella bivia isolated from intra-abdominal infection and pelvic inflammatory disease patients after 48 hrs by agar dilution method; assay type: functional; how it was run: as §2
[16] = test system: Enterocloster clostridioformis; assay: Antimicrobial activity against Clostridium clostridioforme isolated from intra-abdominal infection and pelvic inflammatory disease patients after 48 hrs by agar dilution method; assay type: functional; how it was run: as §2
Prevotella buccae = assay: Antimicrobial activity against beta lactamase-positive Prevotella buccae isolated from intra-abdominal infection and pelvic inflammatory disease patients after 48 hrs by agar dilution method; assay type: functional; details: Segatella buccae; how it was run: as §2
[17] = test system: Clostridium paraputrificum; assay: Antimicrobial activity against Clostridium paraputrificum isolated from intra-abdominal infection and pelvic inflammatory disease patients after 48 hrs by agar dilution method; assay type: functional; how it was run: as §2

Work on C[C@@H](O)[C@H]1C(=O)N2C(C(=O)O)=C(SCCNC=N)C[C@H]12 [IMIPENEM ANHYDROUS] yielded an MIC (Clostridium perfringens [1]) of 0.06 µg/mL (≈ 0.2 µM), an MIC50 (Clostridioides difficile [2]) of 8 µg/mL (≈ 26.7 µM) and an MIC90 (Clostridioides difficile [2]) of 8 µg/mL (≈ 26.7 µM). It also gave an MIC50 (Prevotella intermedia [3]) of 0.03 µg/mL (≈ 0.1 µM), an MIC90 (Prevotella intermedia [3]) of 0.125 µg/mL (≈ 0.418 µM) and an MIC (Prevotella intermedia [4]) of 0.03 µg/mL (≈ 0.1 µM). The MIC50 (Bacteroides ovatus) was 0.25 µg/mL (≈ 0.835 µM), the MIC90 (Bacteroides ovatus) was 0.5 µg/mL (≈ 1.67 µM) and the MIC [5] was 0.125 µg/mL (≈ 0.418 µM). The MIC (Fusobacterium nucleatum) was 0.016 µg/mL (≈ 0.0534 µM), the MIC [6] was 0.25 µg/mL (≈ 0.835 µM) and the MIC (Anaerococcus prevotii) was at most 0.016 µg/mL. The Activity (Clostridium perfringens [7]) was 90%, the MIC (Clostridioides difficile [8]) was 4 µg/mL (≈ 13.4 µM) and the Activity (Finegoldia magna [9]) was 90%. The Activity (Prevotella intermedia [10]) was 90%, the MIC50 (Prevotella corporis) was 0.03 µg/mL (≈ 0.1 µM) and the MIC90 (Prevotella corporis) was 0.06 µg/mL (≈ 0.2 µM). The MIC50 (Phocaeicola vulgatus) was 0.5 µg/mL (≈ 1.67 µM), the MIC90 (Phocaeicola vulgatus) was 1 µg/mL (≈ 3.34 µM) and the MIC [11] was at most 0.016 µg/mL. It also gave an MIC50 [11] of at most 0.016 µg/mL, an MIC90 [11] of 0.03 µg/mL (≈ 0.1 µM) and an MIC [12] of 0.25 µg/mL (≈ 0.835 µM). The MIC (Porphyromonas gingivalis) was at most 0.016 µg/mL, the MIC (Clostridium cadaveris) was 0.125 µg/mL (≈ 0.418 µM) and the Activity (Finegoldia magna [13]) was “inactive”. It also gave an MIC50 (Fusobacterium mortiferum) of 1 µg/mL (≈ 3.34 µM), an MIC90 (Fusobacterium mortiferum) of 1 µg/mL (≈ 3.34 µM) and an MIC50 (Finegoldia magna [14]) of 0.06 µg/mL (≈ 0.2 µM). For the same molecule, the MIC90 (Finegoldia magna [14]) was 0.06 µg/mL (≈ 0.2 µM), the MIC (Finegoldia magna [15]) was 0.06 µg/mL (≈ 0.2 µM) and the MIC50 (Anaerococcus tetradius) was 0.03 µg/mL (≈ 0.1 µM). The MIC (Prevotella disiens) was 0.03 µg/mL (≈ 0.1 µM), the MIC50 (Prevotella disiens) was 0.03 µg/mL (≈ 0.1 µM) and the MIC90 (Prevotella disiens) was 0.125 µg/mL (≈ 0.418 µM). The MIC50 (Prevotella bivia) was 0.03 µg/mL (≈ 0.1 µM), the MIC90 (Prevotella bivia) was 0.06 µg/mL (≈ 0.2 µM) and the MIC [16] was 2 µg/mL (≈ 6.68 µM). For the same molecule, the MIC (Prevotella buccae) was 0.03 µg/mL (≈ 0.1 µM), the MIC50 (Prevotella buccae) was 0.03 µg/mL (≈ 0.1 µM) and the MIC90 (Prevotella buccae) was 0.03 µg/mL (≈ 0.1 µM). The MIC [17] was 0.5 µg/mL (≈ 1.67 µM).
